According to ChEMBL document CHEMBL1141224, “Parallel solution-phase and microwave-assisted synthesis of new S-DABO derivatives endowed with subnanomolar anti-HIV-1 activity” (J Med Chem, 2005):
pEC50: −log10 of the molar value. Active and inactive are the calls of the source. The rule behind the calls is not given here.

Columns and labels:
[1] = tested on: Human immunodeficiency virus type 1 reverse transcriptase (Human immunodeficiency virus 1), Q72547 [K103N]
[2] = tested on: Human immunodeficiency virus 1; experiment: Antiviral activity against HIV1 IRLL98 mutant strain infected MT4 cells by MTT method; assay type: functional, organism-based; conditions: Human immunodeficiency virus 1, IRLL98, MT4
Procedure, shortened: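 MT-4 cells infected with the HIV-1 mutant strain, or mock-infected for cytotoxicity, in the presence of a range of drug concentrations. Viable cells were counted by MTT colorimetric assay on day 5 post-infection. EC50 is the concentration that blocks 50% of HIV-induced cell death. Values are the mean of at least two experiments. IRLL98 carries RT mutations K101Q, Y181C and G190A, plus NRTI mutations.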

MT4 = experiment: Cytotoxicity against MT4 cells by MTT method; assay type: functional; conditions: Homo sapiens
Procedure, shortened: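 Mock-infected MT-4 cells exposed to graded drug concentrations. Viability assessed by MTT colorimetric method at day 5. CC50 is the concentration causing 50% death of noninfected cells. Mean of at least two experiments.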

[3] = tested on: Human immunodeficiency virus 1; experiment: Antiviral activity against HIV1 Y188L mutant strain infected MT4 cells by MTT method; assay type: functional, organism-based; conditions: for pEC50: Human immunodeficiency virus 1, Y188L, MT4
[4] = target: Human immunodeficiency virus type 1 reverse transcriptase (Human immunodeficiency virus 1) (UniProt Q72547)
[5] = tested on: Human immunodeficiency virus 1; experiment: Antiviral activity against wild type HIV1 NL4-3 infected MT4 cells by MTT method; assay type: functional, organism-based; conditions: Human immunodeficiency virus 1, NL4-3, MT4
Procedure, shortened: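 MT-4 lymphoid cells infected with HIV-1 NL4-3 in the presence of graded drug concentrations. Viable cells counted by MTT colorimetric assay at day 5 post-infection. EC50 is the concentration protecting 50% of cells from HIV-induced death. Mean of at least two experiments.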

[6] = tested on: Human immunodeficiency virus type 1 reverse transcriptase (Human immunodeficiency virus 1), Q72547 [Y181I]; experiment: Inhibition of Y181I mutant HIV1 reverse transcriptase by [3H]dTTP poly(rA)/oligo(dT) incorporation at 400 uM
Procedure, shortened: (§1)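 RNA-dependent DNA polymerase assay of recombinant RT at 5–10 nM. Template: poly(rA)/oligo(dT) (0.3 μM 3'-OH ends) with 10 μM [3H]-dTTP. Run 10 min at 37 °C with increasing inhibitor. TCA-precipitated product was counted on GF/C filters. Highest concentration tested was 400 μM.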

[7] = tested on: Human immunodeficiency virus 1; experiment: Antiviral activity against HIV1 K103N mutant strain infected MT4 cells by MTT method; assay type: functional, organism-based; conditions: Human immunodeficiency virus 1, K103N
[8] = target: Human immunodeficiency virus type 1 reverse transcriptase (Human immunodeficiency virus 1) (UniProt Q72547); experiment: Inhibition of wild type HIV1 reverse transcriptase by [3H]dTTP poly(rA)/oligo(dT) incorporation at 400 uM
Procedure, shortened: as §1

[9] = tested on: Human immunodeficiency virus type 1 reverse transcriptase (Human immunodeficiency virus 1), Q72547 [K103N]; experiment: Inhibition of K103N mutant HIV1 reverse transcriptase by [3H]dTTP poly(rA)/oligo(dT) incorporation at 400 uM
Procedure, shortened: as §1

[10] = tested on: Human immunodeficiency virus type 1 reverse transcriptase (Human immunodeficiency virus 1), Q72547 [Y181I]

Compound | ID50 [1] [µM] | pEC50 [2] | CC50 (MT4) [µM] | pEC50 [3] | ID50 [4] [µM] | pEC50 [5] | ID50 [6] | pEC50 [7] | ID50 [8] | ID50 [9] | ID50 [10] [µM] | Inhibition [3] [%]
Cc1c(O)nc(SCc2ccc(Br)cc2)nc1Cc1c(Cl)cccc1Cl | 9 | < 4.28 | 13 | < 4.28 | 0.39 | 6.10 | inactive | < 4.28 | – | – | – | –
COc1cc(CSc2nc(O)c(C)c(Cc3c(F)cccc3F)n2)cc(OC)c1 | – | < 4.22 | > 60 | < 4.22 | – | 4.74 | inactive | < 4.22 | inactive | inactive | – | –
COc1ccc(CSc2nc(O)c(C)c(Cc3c(F)cccc3F)n2)cc1 | 3.5 | 6.16 | > 64 | 5.00 | 0.007 | 7.59 | inactive | 6.16 | – | – | – | –
Cc1c(O)nc(SCc2ccc(O)cc2)nc1Cc1c(Cl)cccc1Cl | – | < 4.39 | 41 | < 4.39 | – | < 4.39 | inactive | < 4.39 | inactive | inactive | – | –
Cc1c(O)nc(SCc2cccc(C#N)c2)nc1Cc1c(Cl)cccc1Cl | – | 5.30 | > 60 | < 4.22 | 9.5 | 6.05 | inactive | < 4.22 | – | inactive | – | –
Cc1c(Cc2c(F)cccc2F)nc(SCc2ccc([N+](=O)[O-])cc2)[nH]c1=O | – | < 4.21 | > 62 | < 4.21 | – | 7.13 | inactive | < 4.21 | inactive | inactive | – | –
Cc1c(O)nc(SCc2ccc(C#N)cc2)nc1Cc1c(F)cccc1F | – | < 4.19 | > 65 | < 4.19 | 0.76 | 7.28 | inactive | < 4.19 | – | inactive | – | –
COc1ccc(CS(=O)(=O)c2nc(O)c(C)c(Cc3c(Cl)cccc3Cl)n2)cc1 | 10 | < 5.55 | 2.8 | < 5.55 | 0.006 | < 5.55 | – | < 5.55 | – | – | 27 | –
Cc1c(O)nc(S(=O)(=O)Cc2ccc([N+](=O)[O-])cc2)nc1Cc1c(Cl)cccc1Cl | – | < 4.28 | > 53 | < 4.28 | – | < 4.28 | inactive | < 4.28 | inactive | inactive | – | –
Cc1c(O)nc(SCc2ccc([N+](=O)[O-])cc2)nc1Cc1c(Cl)cccc1Cl | 0.12 | 5.48 | > 58 | – | 0.009 | 6.10 | – | 4.96 | – | – | 0.22 | 31
CCOc1ccc(CSc2nc(O)c(C)c(Cc3c(Cl)cccc3Cl)n2)cc1 | – | 5.72 | > 58 | < 4.24 | 2 | 6.60 | inactive | < 4.24 | – | inactive | – | –
COc1ccc(CCSc2nc(Cc3c(Cl)cccc3Cl)c(C)c(=O)[nH]2)cc1 | 3.2 | 9.66 | > 57 | 5.16 | 0.026 | > 9.85 | – | 6.06 | – | – | 1.5 | –
Cc1c(O)nc(SCc2ccc(F)cc2)nc1Cc1c(Cl)cccc1Cl | – | 5.57 | > 61 | < 4.21 | 16 | 6.96 | inactive | 4.57 | – | inactive | – | –
Cc1c(O)nc(SCc2ccc(C#N)cc2)nc1Cc1c(Cl)cccc1Cl | – | 6.00 | > 60 | < 4.22 | 103 | 6.77 | inactive | 7.00 | – | inactive | – | –
Cc1c(O)nc(SCc2ccc3c(c2)OCO3)nc1Cc1c(Cl)cccc1Cl | – | 6.29 | > 57 | 4.48 | 0.5 | 6.92 | inactive | 5.28 | – | inactive | – | –
Cc1c(O)nc(SCc2ccc([N+](=O)[O-])cc2)nc1Cc1ccc(F)cc1 | – | < 4.19 | > 65 | < 4.19 | – | < 4.19 | inactive | < 4.19 | inactive | inactive | – | –
COc1cc(CSc2nc(O)c(C)c(Cc3c(Cl)cccc3Cl)n2)cc(OC)c1 | – | < 4.26 | > 55 | < 4.26 | 256 | 4.48 | inactive | < 4.26 | – | inactive | – | –
Cc1ccnc2c1NC(=O)c1cccnc1N2C1CC1 [NEVIRAPINE] | 8 | < 5.12 | > 7.5 | < 5.12 | – | 7.28 | – | 5.41 | – | – | 20 | –
Cc1c(O)nc(S(=O)(=O)Cc2ccc(Br)cc2)nc1Cc1c(Cl)cccc1Cl | – | < 4.30 | > 50 | < 4.30 | – | < 4.30 | inactive | < 4.30 | inactive | inactive | – | –
Cc1c(O)nc(SCc2cccc(Cl)c2)nc1Cc1c(Cl)cccc1Cl | 400 | 5.32 | > 59 | < 4.23 | 2.3 | 6.51 | – | < 4.23 | – | – | 400 | –
Cc1cn([C@H]2C[C@H](N=[N+]=[N-])[C@@H](CO)O2)c(=O)[nH]c1=O [ZIDOVUDINE] | – | 8.10 | 3.7 | 8.52 | – | 8.52 | – | 8.52 | – | – | – | –
O=C1Nc2ccc(Cl)cc2[C@@](C#CC2CC2)(C(F)(F)F)O1 [EFAVIRENZ] | – | 6.70 | > 0.32 | – | – | – | – | 7.24 | – | – | – | –
COc1ccc(CSc2nc(O)c(C)c(Cc3c(Cl)cccc3Cl)n2)cc1OC | – | 6.03 | > 55 | < 4.26 | 1.2 | 6.70 | inactive | 5.00 | – | inactive | – | –
COc1ccc(CSc2nc(Cc3c(Cl)cccc3Cl)c(C)c(=O)[nH]2)cc1 | 102 | 7.33 | 32 | < 4.49 | 0.004 | 8.15 | – | 5.33 | – | – | 150 | –
Cc1c(O)nc(SCc2ccc3c(c2)C(=O)c2ccccc2C3=O)nc1Cc1c(Cl)cccc1Cl | – | < 4.32 | > 48 | < 4.32 | 3.5 | 4.89 | inactive | < 4.32 | – | inactive | – | –
COc1ccc(CSc2nc(O)c(C)c(Cc3ccc(F)cc3)n2)cc1 | – | < 5.05 | 8.9 | < 5.05 | – | < 5.05 | inactive | < 5.05 | inactive | inactive | – | –
Cc1c(O)nc(SCc2ccccc2)nc1Cc1c(Cl)cccc1Cl | 350 | < 4.19 | > 64 | < 4.19 | 2.5 | 6.08 | inactive | < 4.19 | – | – | – | –
Cc1c(O)nc(SCc2ccc(Cl)cc2)nc1Cc1c(Cl)cccc1Cl | – | 5.68 | > 59 | < 4.23 | 20 | 6.33 | inactive | < 4.23 | – | inactive | – | –
COc1ccc(CSc2nc(O)c(C)c(Cc3c(Cl)cccc3Cl)n2)c(OC)c1 | – | < 4.26 | > 55 | < 4.26 | 25 | 5.88 | inactive | < 4.26 | – | inactive | – | –
Cc1c(O)nc(SCc2cccc(F)c2)nc1Cc1c(Cl)cccc1Cl | 35 | 5.66 | > 61 | < 4.21 | 2 | 6.82 | inactive | < 4.21 | – | – | – | –
